The nature of series [1]: Dissociation constant, pKa of the compound. It is filed as physicochemical. An outline of the steps: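 UV spectrophotometric determination on 10^-4 M aqueous solutions, by two methods. First, spectra were recorded at pH between 2 and 12 with ionic strength fixed at 0.01. Second, solutions at pH 2 (0.5 N HCl) were titrated with 0.5 N NaOH up to pH 12. pKa was derived with the Henderson-Hasselbalch equation and absorption-spectra extrapolation.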

A further series deals with Escherichia coli. As to the kind of experiment: Antibacterial activity against Escherichia coli K12 JM109 overexpressing beta-lactamase. The class given is functional. Summed up:
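Broth microdilution in Mueller Hinton broth against E. coli K12 JM109 overexpressing AmpC from a heat-sensitive pOGO plasmid. Ampicillin MIC determined with and without boronic acids; final inoculum 5 × 10^5 CFU/mL; DMSO below 5%.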

In general, pKa refers to the pH at which an ionisable group is half protonated. A word on the MIC: it is the lowest concentration found to suppress growth. Lower therefore signals a more susceptible organism. Turning to `O=CN(C=O)Cc1ccc2sc(B(O)O)cc2c1`, the pKa in series [1] came out at 6.39. In the series on Escherichia coli, this compound came in with an MIC of 92 µM.

Regarding `OCCN(CCO)Cc1ccc2sc(B(O)O)cc2c1`, the pKa in series [1] was 6.39.

With `O=CNCc1ccc2sc(B(O)O)cc2c1`, the pKa in series [1] came to 6.6.

`O=[N+]([O-])c1cccc(NCc2ccc3sc(B(O)O)cc3c2)c1` yielded a pKa in series [1] of 6.39. In addition, the lowest concentration to inhibit growth with Escherichia coli (MIC) was 78 µM.

`OB(O)c1cc2cc(CNc3ccc(C(O)(C(F)(F)F)C(F)(F)F)cc3)ccc2s1` came in with a pKa in series [1] of 6.39.

`OB(O)c1cccc(NCc2ccc3sc(B(O)O)cc3c2)c1` gave a pKa in series [1] of 6.39.

In series [1], `CC(=O)c1ccc(NCc2ccc3sc(B(O)O)cc3c2)cc1` had a pKa of 6.39. Also, the minimal inhibitory concentration (MIC) with Escherichia coli was found to be 314 µM.

In series [1], `O=C(O)c1cccc(NCc2ccc3sc(B(O)O)cc3c2)c1` returned a pKa of 6.39.

In series [1], `O=C(O)CNCc1ccc2sc(B(O)O)cc2c1` yielded a pKa of 6.39. In the series on Escherichia coli, this compound registered an MIC of 92 µM.

`Nn1cn[n+](Cc2ccc3sc(B(O)O)cc3c2)c1` yielded a pKa in series [1] of 6.39. In addition, in the series with Escherichia coli, the MIC was found to be 117 µM.

Turning to `OB(O)c1cc2cc(CSc3ccccc3)ccc2s1`, the pKa in series [1] amounted to 6.39. Also, the MIC against Escherichia coli stood at 84 µM.

For `OB(O)c1cc2cc(COCc3ccccc3)ccc2s1`, in series [1], the pKa was found to be 6.39.

Take `OB(O)c1cc2cc(COc3ccc(Cl)c(Cl)c3)ccc2s1`: the pKa in series [1] stood at 6.39.

The compound `Cc1ccc2sc(B(O)O)cc2c1` showed a pKa in series [1] of 6.39. In addition, in the series with Escherichia coli, the minimum inhibitory concentration (MIC) amounted to 117 µM.

Compound `OB(O)c1cc2ccccc2s1` gave a pKa in series [1] of 6.39. This compound also came in with an MIC in the series with Escherichia coli of 359 µM.

Regarding `OB(O)c1cc2cc(CNc3ccc(N4CCOCC4)cc3)ccc2s1`, the pKa in series [1] worked out at 6.39.

In the case of `OB(O)c1cc2cc(Cn3ccnc3)ccc2s1`, the pKa in series [1] worked out at 6.39. The same compound displayed an MIC against Escherichia coli of 94 µM.

In the case of `OCc1ccc2sc(B(O)O)cc2c1`, in series [1], the pKa turned out to be 6.39.

For `OB(O)c1cc2cc(COc3ccccc3)ccc2s1`, the pKa in series [1] amounted to 6.39.

The compound `OB(O)c1cc2cc(CNc3ccc(Cl)c(Cl)c3)ccc2s1` showed a pKa in series [1] of 6.39. The compound further came in with an MIC against Escherichia coli of 147 µM.

Compound `COc1ccc(NCc2ccc3sc(B(O)O)cc3c2)cc1OC` gave a pKa in series [1] of 6.39.

For `OB(O)c1cc2cc(CBr)ccc2s1`, in series [1], the pKa came out at 6.39.

The compound `OB(O)c1cc2cc(CN3CCNCC3)ccc2s1` had a pKa in series [1] of 6.39.

As for `CC1(C)S[C@@H]2[C@H](NC(=O)[C@H](N)c3ccccc3)C(=O)N2[C@H]1C(=O)O` [AMPICILLIN], the MIC in the series with Escherichia coli was found to be 512 µg/mL.
